The source of these data is ChEMBL document CHEMBL1139610, “Design, synthesis, and biological evaluation of novel 4-hydro-quinoline-3-carboxamide derivatives as an immunomodulator” (2005).

The structures appear in SMILES notation.

Holding throughout (type): functional
Assay [1] in a line: In vitro percent inhibition of LPS induced B-cell proliferation at the dose 1 ug/mL. Put shortly: (§1)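 Splenocyte single-cell suspension (red cells lysed, 0.16 M NH4Cl-Tris), RPMI-1640 + 10% FBS, 2.5×10^6/mL; LPS 10 µg/mL stimulation with drug at final 1, 10 or 100 µg/mL, triplicate wells; cultured 72 h, 37 °C, [3H]thymidine pulse 0.5 µCi last 16 h, β-counting; %inhibition = (control mean − drug mean)/control mean.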

The nature of assay [2]: In vitro percent inhibition of LPS induced B-cell proliferation at the dose 100 ug/mL. The method, boiled down: as §1
The target of assay [3] is T1, Tumor necrosis factor (Mus musculus) (UniProt P06804).
T1 sequence (whole entry): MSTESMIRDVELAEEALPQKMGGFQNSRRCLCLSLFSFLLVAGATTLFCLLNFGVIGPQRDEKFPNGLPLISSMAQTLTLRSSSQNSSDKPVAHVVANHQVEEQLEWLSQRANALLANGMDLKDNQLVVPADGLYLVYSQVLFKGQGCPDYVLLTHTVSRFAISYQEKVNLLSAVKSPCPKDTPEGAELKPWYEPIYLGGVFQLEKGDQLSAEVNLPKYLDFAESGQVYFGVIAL
As to the kind of experiment: In vitro percent inhibition of tumor necrosis factor, alpha secreted by macrophage at the dose 1 ug/mL. The method, boiled down: (§2)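 RAW264.7 macrophages in RPMI 1640 with 10% FCS, 2 mM glutamine, gentamycin; seeded 2×10^5/mL, grown ~3 days to confluence at 37 °C, 5% CO2; LPS 10 µg/mL plus drug at final 1, 10 or 100 µg/mL for 24 h; supernatant TNF-α by ELISA; %inhibition = (control mean − drug mean)/control mean.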

The nature of assay [4]: In vitro percent inhibition of LPS induced B-cell proliferation at the dose 10 ug/mL. The method, boiled down:
as §1

Assay [5] concerns the target T1, Tumor necrosis factor (Mus musculus). Briefly: In vitro percent inhibition of tumor necrosis factor, alpha secreted by macrophage at the dose 100 ug/mL. The method, boiled down: as §2
The target is the same in assay [6]. Briefly: In vitro percent inhibition of tumor necrosis factor, alpha secreted by macrophage at the dose 10 ug/mL. Put shortly: as §2
A short description of assay [7]: In vitro percent inhibition of ConA induced T-cell proliferation at the dose 1 ug/mL. Put shortly:
(§3)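 Spleen cells sieved to single-cell suspension, red cells lysed with 0.16 M NH4Cl-Tris, washed, in RPMI-1640 + 10% FBS; seeded at 2.5×10^6/mL, stimulated with ConA 0.5 µg/mL, drug final 1, 10 or 100 µg/mL, triplicates; 72 h at 37 °C, [3H]thymidine 0.5 µCi for final 16 h; cpm counted; %inhibition = (control − drug)/control.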

The nature of assay [8]: In vitro percent inhibition of ConA induced T-cell proliferation at the dose 100 ug/mL. The method, boiled down:
as §3

Assay [9] in a line: In vitro percent inhibition of ConA induced T-cell proliferation at the dose 10 ug/mL. Put shortly: as §3

On to `O=C(Nc1ccc(N(CCO)CCO)cc1)c1cnc2ccccc2c1O`, for which the inhibition at 1 µg/mL in assay [1] is 38%; in [7] it was 45.8%. Besides, the results for the inhibition at 100 µg/mL in [2] and in assay [8] were 88.5% and 99.1%, respectively. Further, the inhibition in assay [3] was determined as 1.82%; in [5] it was 30.4%; in assay [6] it was 12.1%. The inhibition at 10 µg/mL in assay [4] was determined as 75.8%; in assay [9], 61%.
In the case of `CSc1ccc2c(O)c(C(=O)N(C)c3ccccc3)cnc2c1`, the values for the inhibition at 1 µg/mL in [1] and in assay [7] were 31.1% and 26.2%, respectively. Moreover, the inhibition at 100 µg/mL was determined as 83.5% in assay [2] and 76% in [8]. Also, the inhibition in assay [3] stood at 14.6%; in assay [5], 52.7%; in assay [6] it was 22.2%. Besides, the inhibition at 10 µg/mL in assay [4] was found to be 17%; in [9], 11.8%.
Regarding `O=C(Nc1ccccc1)c1cnc2cc(Cl)ccc2c1O`, the inhibition at 1 µg/mL in assay [1] was -2.65%; in [7] it was 16.7%. For the same molecule, the results for the inhibition at 100 µg/mL in assay [2] and in assay [8] were 27.1% and 22.3%, respectively. For the same molecule, the inhibition in [3] was 10.5%; in assay [5], 23.1%; in [6] it was 10.4%. In addition, the inhibition at 10 µg/mL turned out to be 12.3% in assay [4] and 32.6% in [9].
For `CCCN(CCC)C(=O)c1cnc2cc(Cl)ccc2c1O`, the inhibition at 1 µg/mL in [1] is -3.57%; in assay [7] it was 42.1%. In addition, the inhibition at 100 µg/mL in [2] was 12.6%; in [8], 51.2%. For the same molecule, the inhibition in assay [3] is 14.7%; in assay [5], -4.03%; in assay [6], 18.4%. In addition, the inhibition at 10 µg/mL was determined as 18.1% in assay [4] and 49.5% in assay [9].
With `CN(C(=O)c1c(O)c2ccccc2n(C)c1=O)c1ccccc1` [ROQUINIMEX], the inhibition at 1 µg/mL amounted to 0% in assay [1] and 58.1% in assay [7]. The figures for the inhibition at 100 µg/mL in assay [2] and in assay [8] were 62.7% and 78.5%, respectively. Further, the inhibition stood at 9.95% in [3], 27.3% in assay [5] and 18.2% in [6]. The inhibition at 10 µg/mL in assay [4] came out at 24.6%; in assay [9] it was 70.6%.
For the molecule `CCN(C(=O)c1cnc2c(C)cc(C)cc2c1O)c1ccccc1`, the figures for the inhibition at 1 µg/mL in assay [1] and in [7] were 4.49% and 31.9%, respectively. Moreover, the inhibition at 100 µg/mL in [2] was determined as 87.5%; in [8], 64.2%. Moreover, the inhibition in assay [3] came to 46.3%; in assay [5] it was 47.6%; in [6] it was 29.7%. Also, the results for the inhibition at 10 µg/mL in assay [4] and in [9] were 36% and 35.5%, respectively.
As to `O=C(O)c1ccc(NC(=O)c2cnc3ccccc3c2O)cc1`, the inhibition at 1 µg/mL was -1.94% in assay [1] and 28.6% in [7]. The inhibition at 100 µg/mL in assay [2] was 28%; in [8], -20.9%. The inhibition in [3] was 31.2%; in assay [5] it was 27.5%; in assay [6], 5.61%. Further, the inhibition at 10 µg/mL in assay [4] turned out to be 4.33%; in [9] it was 38.8%.
On to `CN(C(=O)c1cnc2cc(Cl)ccc2c1O)c1ccccc1`, for which the inhibition at 1 µg/mL in assay [1] is -4.33%; in assay [7] it was -24.7%. The results for the inhibition at 100 µg/mL in assay [2] and in [8] were 14.1% and 41.2%, respectively. Further, the inhibition amounted to 18.6% in assay [3], 25.6% in assay [5] and 5.61% in assay [6]. Further, the inhibition at 10 µg/mL is -26.7% in assay [4] and -27.6% in [9].
With `O=C(O)c1ccc(NC(=O)c2cnc3ccc(Cl)cc3c2O)cc1`, the inhibition at 1 µg/mL in assay [1] was determined as 17.8%; in [7], 12.7%. The inhibition at 100 µg/mL was determined as 87% in assay [2] and 98.9% in assay [8]. The results for the inhibition in assay [3], in [5] and in [6] were 0.78%, -5.35% and 32.1%, respectively. Moreover, the inhibition at 10 µg/mL in assay [4] came out at 52.9%; in [9] it was 61.5%.
